From PubChem
Only a selection was taken, and hits are over-represented in it overall.
PfG6PD inh = PfG6PD (Plasmodium falciparum) enzyme inhibition | PfGluPho enzyme, NADPH resazurin-diaphorase fluorescence | inhibition, % at 20 µM | 350,000 tested, 0.78% active | AID 504690;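 active = inhibition reaching at least a set limit at 20 µM in the primary screen, cut at about 59% in these data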;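 also: 0% = DMSO wells with substrate and 100% = DMSO wells lacking glucose-6-phosphate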
DTT redox prof = compounds producing H2O2 with reducing agent – biochemical, NIH compound library profiling, artefact control for MLSCN library redox annotation, primary screen | DTT-dependent redox cycling H2O2, phenol red/HRP absorbance; 100% = 100 µM peroxide control, 0% = buffer | activation, % at 10 µM | 200,000 tested, 0.03% active | AID 878;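 active = activation of at least 50% relative to the plate's high and low controls in the primary single-dose screen; inactive = activation below 50%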;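 also: compound incubated with DTT at 0.8 mM final as the reducing agent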
Lmaj promast = Leishmania major promastigote growth inhibition. Leishmania major promastigotes, resazurin fluorescence viability. inhibition, % at 10 µM. 200,000 tested, 9% active;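 also: promastigotes grown with compound for 44 hours at 28 °C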
G6PDH CS = inhibits Leuconostoc G6PDH, flagging false hits in G6PDH-based assays | Purified L. mesenteroides G6PDH, diaphorase/resazurin coupled fluorescence, 45 min | inhibition, % at 5 µM | 200,000 tested, 0.12% active | AID 1020
Diaphorase inh = counter-screen for diaphorase-based assays: diaphorase inhibitors and chemical oxidizers; diaphorase resazurin-to-resorufin fluorescence, NADH, 16 min; bacterial (C. kluyveri) enzyme, not human; inhibition, % at 20 µM; 190,000 tested, 0.69% active;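 active = primary screen inhibition at 20 µM above a set limit, cut at about 50% in these data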;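 also: plate controls were DMSO with full reaction for no effect and wells lacking NADH for full effect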
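System: Diaphorase enzyme from Clostridium kluyveri | Amount: Enzyme working solution with 0.14 U/mL diaphorase | Benchmarks: No-NADH positive control and DMSO neutral control | Signal: Fluorescence of resorufin formed from resazurin, Ex 544/Em 590 nm | Schedule: 16-min room-temperature incubation before reading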
Diaph act CS = diaphorase activation or chemical reduction counter-screen | Diaphorase/resazurin coupled assay, resorufin fluorescence, 16 min; active compounds read high; 1 = vehicle wells, 0 = NADH-free wells | activation factor at 20 µM | 190,000 tested, 0.005% active;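 active = diaphorase activity raised at least twofold by the compound at 20 µM; inactive = activation factor below 2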
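test system = bacterial diaphorase enzyme (C. kluyveri) | quantity = enzyme 0.07 U/mL final | reagent = NADH substrate 0.114 mM plus resazurin dye 0.1 mM, final | incubation = 16 min enzyme reaction, ambient temperature | buffer or medium = HEPES pH 7.4 buffer with MgCl2 and Tween 20 | signal = fluorescence of resorufin, 544 nm excitation, 590 nm emission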
* marks the source's active call; other numbers are inactive results; · = not tested or not shown. Rule as the data show it, unless noted: active = inhibition above about 50%; inactive = the rest.

SMILES | PfG6PD inh | DTT redox prof | Lmaj promast | G6PDH CS | Diaphorase inh | Diaph act CS
Cc1[nH]c2ccccc2c1NC(=O)CN1CCN(c2cccc(C(F)(F)F)c2)CC1 | 4 | 3 | 8 | -1 | 11 | 0.9
COCCCOc1cc(NCc2ccccc2)c2ncn(C(C)C)c2c1 | 48 | · | · | · | · | ·
CCNC(=O)NC(=O)C(C)N1C(=O)NC(c2ccccc2)(c2ccccc2)C1=O (stereo not drawn) | 14 | · | · | · | · | ·
O=C(COC(=O)Cc1ccc(Cl)cc1)Nc1ccc(OC(F)F)cc1 | 15 | 0 | -4 | 0 | 29 | 0.7
Cc1cc(Br)ccc1OCCn1ccnc1 | 0 | 0 | 72* | 3 | 9 | 0.9
O=C(c1cccs1)N1N=C(c2ccccc2)CC1c1ccc(O)cc1 (stereo not drawn) | -12 | 0 | -3 | -3 | 15 | 0.9
CN(Cc1c(F)cccc1Cl)C(=O)c1ccc(NS(=O)(=O)c2ccc3[nH]c(=O)[nH]c3c2)cc1 | -30 | · | · | · | · | ·
CC1CCN(CCCCOc2cccc(Br)c2)CC1 | -15 | 0 | 95* | 2 | -4 | 1
COc1cccc(NC(=O)c2cc(-c3ccncc3)nc3c(C)cc(C)cc23)c1 | 23 | 0 | 55* | 13 | 19 | 0.8
CN1CCN(C2=C(Cl)C(=O)C(c3cnc(N4CCCCC4)s3)=C(Cl)C2=O)CC1 | 91* | 3 | 7 | 51* | 64* | 0.4
CC1(C)Cc2c(cnn2-c2ccccc2)C(NC(=O)CCN2CCCC2=O)C1 (stereo not drawn) | 5 | · | · | · | · | ·
